In the library only some 3.4% were active in any assay of this set; here they are far more common.
MLL AF4-AF9 inh = blocks AF4 peptide binding to human AF9; AlphaScreen, biotin-AF4 peptide binding to FLAG-AF9; inhibition, % at 10 µM; 350,000 compounds, 0.47% hits;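 active means every replicate reaching a set inhibition limit, whatever the replicate mean, cut at about 25% in these data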;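 further: 0% = plate neutral control median and 100% = total signal loss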
Ecoli rRNA inh = inhibits bacterial ribosomal RNA function over humanized ribosomes; E. coli WT GFP vs humanized-ribosome RFP mutants, fluorescence, 24 h; stronger effect = lower value; DMSO median 0, no signal -100; GFP signal change (wild-type ribosome), % (concentration not given with the values); 350,000 compounds, 1.6% hits;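 active means significant combined selectivity score with lowered wild-type GFP, culture density cut under 30%, mutant RFP and density less affected; inactive means any of these conditions unmet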
ERAP1 HTS inh = inhibitors of human ERAP1 aminopeptidase. recombinant ERAP1, Leu-AMC fluorescence, 60 min. inhibition, % at 10.7 µM. 340,000 compounds, 0.15% hits. AID 652197;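 active means mean replicate inhibition of at least 30%, or all replicates individually reaching that 30% level; inactive means mean below 30% and not every replicate reaching it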;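 further: 0% = neutral control wells and 100% = L-leucinethiol positive control wells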
E-sel inducer = E-selectin induction on HUVECs; activation, % at 7.58 µM; HUVEC E-selectin immunofluorescence imaging; normalized: neutral wells 0, TNF-alpha wells 100; 260,000 compounds, 0.37% hits; P16581;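 active means mean E-selectin-positive cell signal at least 10% of the positive control, reached in at least 60% of replicates, without over 20% cell loss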
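Read-out: % PE-positive cells | Test system: HUVEC | Doses: One compound dose added by pin transfer | Buffer or medium: EGM-2 over gelatin coat | Signal: Immunofluorescence imaging | Benchmarks: TNF-alpha, DMSO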
S100A4 MyoIIA = inhibitors of human S100A4 binding to myosin IIA peptide | inhibition, % at 10.7 µM | S100A4/TAMRA-MyoIIA peptide fluorescence polarization | 360,000 compounds, 0.14% hits;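 active means mean inhibition of at least 70% across replicates, with every replicate also reaching that level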
Target sequence (P26447 whole entry, looked up): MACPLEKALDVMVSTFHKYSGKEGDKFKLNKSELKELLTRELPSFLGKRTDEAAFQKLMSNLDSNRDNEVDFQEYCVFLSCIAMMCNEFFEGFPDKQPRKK
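Test system – S100A4 monomer (human) · Compound – single-point compound testing · Schedule – 5 min incubation before reading · Probe or stimulus – TAMRA-labelled myosin IIA heavy-chain peptide probe, 5 nM · Benchmarks – neutral control DMSO, positive control TFP · Medium – Calcium-containing HEPES buffer, pH 7.2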
SIRT5 inh = blocks human SIRT5 desuccinylation of peptide. inhibition, % at 15 µM. Purified SirT5, succinyl-peptide AMC, trypsin-coupled fluorescence. Q9NXA8. 330,000 compounds, 1.1% hits; in the data active means inhibition above about 15%
Target sequence (Q9NXA8 whole entry, looked up): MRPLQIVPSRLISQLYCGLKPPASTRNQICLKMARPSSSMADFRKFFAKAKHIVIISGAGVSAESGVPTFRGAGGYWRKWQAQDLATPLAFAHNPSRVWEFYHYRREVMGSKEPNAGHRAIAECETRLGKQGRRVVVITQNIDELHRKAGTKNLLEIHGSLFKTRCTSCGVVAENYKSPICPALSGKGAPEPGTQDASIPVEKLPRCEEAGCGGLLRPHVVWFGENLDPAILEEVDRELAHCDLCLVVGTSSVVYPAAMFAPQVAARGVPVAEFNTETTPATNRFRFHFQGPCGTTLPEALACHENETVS
The depositor's hits bear a star; / = no result given.

SMILES	MLL AF4-AF9 inh	Ecoli rRNA inh	ERAP1 HTS inh	E-sel inducer	S100A4 MyoIIA	SIRT5 inh
C[C@@H](O)C#Cc1ccc2c(c1)O[C@H](CN(C)Cc1ccc(-c3ccccc3)cc1)[C@@H](C)CN([C@@H](C)CO)S2(=O)=O	2	-5	0	0	7	27*
Cc1noc(C)c1S(=O)(=O)Nc1ccc2c(c1)C(=O)N([C@H](C)CO)C[C@H](C)[C@H](CN(C)Cc1ccncc1)O2	-3	-3	-2	2	4	1
Cc1ccc(C(=O)OCc2nnc(-c3ccc(Br)cc3)o2)cc1	-2	-16*	0	2	-4	-3
C[C@@H]1CN([C@@H](C)CO)C(=O)c2cc(NC(=O)Nc3ccc(F)cc3)ccc2O[C@H]1CN(C)S(=O)(=O)c1ccc(Cl)cc1	4	-1	0	2	44	8
COc1cccc(CN2CC3(C2)CN(C(=O)Nc2ccc(F)cc2)[C@@H](CO)c2c3c3ccc(OC)cc3n2C)c1	4	-46	4	0	4	2
C[C@@H]1CN([C@@H](C)CO)C(=O)c2cc(NC(=O)Nc3ccc4c(c3)OCO4)ccc2O[C@@H]1CN(C)Cc1ccc(C(F)(F)F)cc1	6	/	0	/	-4	17*
NC1=NC(=O)C(=Cc2ccccc2)S1	-1	7	0	0	-2	/
O=C(CC1CC1)N1[C@@H](CO)[C@@H]2c3ccccc3N(S(=O)(=O)c3ccc(F)cc3)C[C@@H]21	2	-1	1	0	0	25*
N#Cc1c(/N=C/c2ccc(-c3ccc(C(=O)O)c(Cl)c3)o2)sc2c1CCCC2	3	/	-53	0	5	5
CC(C)C#Cc1ccc([C@H]2[C@@H](CO)N(C(=O)c3cccc(F)c3)[C@H]2C#N)cc1	-2	-2	1	0	109*	-3
CCSc1nnc(NC(=O)Cc2ccc(OC)cc2)s1	/	/	1	/	0	20*
CCCCc1c(O)nc(SCC(=O)c2ccccc2)n(-c2ccccc2)c1=O	-1	-18*	3	0	-13	-3
Cn1cnc(S(=O)(=O)N[C@@H]2C=C[C@@H](CC(=O)NCC3CC3)O[C@H]2CO)c1	-3	4	0	0	108*	6
COc1ccccc1NCC(O)COc1ccc(C(C)(C)C)cc1 (centres undefined)	12	-39*	-2	8	-7	-3
CC1Cc2ccccc2N1C(=S)NC(=O)C1(C)CC1(Cl)Cl (centres undefined)	-1	-54	2	0	4	3
CC1CCN(CCOCCOc2ccc(Cl)cc2Br)CC1	11	-30*	-4	/	1	0
Cc1ccc(S(=O)(=O)NC(=O)Nc2ccc(C)cn2)cc1	-3	2	0	2	-8	98*
C[C@@H]1CN([C@@H](C)CO)C(=O)c2cc(-c3ccc(C#N)cc3)cnc2O[C@@H]1CN(C)Cc1cncnc1	-5	-1	/	0	/	/
O=C(CNc1ccccc1)N/N=C/c1cn(-c2ccccc2)nc1-c1ccccc1	3	9	5	/	-1	/
COc1ccc2c(C)cc(N3CCCCCC3)nc2c1	-8	-5	-1	0	-2	-5
Cc1c(N=Nc2ccc(O)cc2)c(=O)n(-c2ccccc2)n1C	-5	6	-3	6	0	6
CCc1nnc(NC(=O)CN2C(=O)NC3(CCCC3)C2=O)s1	0	10	39*	/	2	-16
